Results taken from ChEMBL document CHEMBL1135024, “Studies toward the discovery of the next generation of antidepressants. Part 2: incorporating a 5-HT(1A) antagonist component into a class of serotonin reuptake inhibitors” (Bioorg Med Chem Lett, 2002).

Assays:
[1] = molecular target: Sodium-dependent serotonin transporter (Homo sapiens, UniProt P31645); assay: Affinity for HC Serotonin transporter determined in vitro by incubating compound and [3H]5-HT with human carcinoma (Jar cells), previously treated with staurosporine; assay type: cell-based
Outline: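 Read-out is specific [³H]-5-HT uptake into Jar human carcinoma cells pretreated with staurosporine to enhance transporter expression, after incubation with the test compound.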

[2] = molecular target: T1, Adrenergic receptor alpha-1 (Rattus norvegicus, UniProt P15823+P23944+P43140); assay: In vitro binding affinity towards Alpha-1 adrenergic receptor was determined by the displacement of [3H]prazosin; assay type: protein assay
T1 sequence (P15823 whole entry): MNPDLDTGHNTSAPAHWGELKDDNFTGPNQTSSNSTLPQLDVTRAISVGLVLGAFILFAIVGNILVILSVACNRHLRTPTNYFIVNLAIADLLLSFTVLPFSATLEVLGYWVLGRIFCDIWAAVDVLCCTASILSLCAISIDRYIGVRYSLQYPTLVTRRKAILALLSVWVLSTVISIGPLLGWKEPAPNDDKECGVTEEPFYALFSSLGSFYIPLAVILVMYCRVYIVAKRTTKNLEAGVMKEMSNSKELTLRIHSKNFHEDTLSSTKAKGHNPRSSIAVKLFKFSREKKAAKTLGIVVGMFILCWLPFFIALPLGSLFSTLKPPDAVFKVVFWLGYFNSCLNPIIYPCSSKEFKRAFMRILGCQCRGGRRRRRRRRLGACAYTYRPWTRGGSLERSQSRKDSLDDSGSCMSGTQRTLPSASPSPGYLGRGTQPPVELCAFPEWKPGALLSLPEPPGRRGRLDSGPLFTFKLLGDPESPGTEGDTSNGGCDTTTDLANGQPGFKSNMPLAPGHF
T1 sequence (P23944 whole entry): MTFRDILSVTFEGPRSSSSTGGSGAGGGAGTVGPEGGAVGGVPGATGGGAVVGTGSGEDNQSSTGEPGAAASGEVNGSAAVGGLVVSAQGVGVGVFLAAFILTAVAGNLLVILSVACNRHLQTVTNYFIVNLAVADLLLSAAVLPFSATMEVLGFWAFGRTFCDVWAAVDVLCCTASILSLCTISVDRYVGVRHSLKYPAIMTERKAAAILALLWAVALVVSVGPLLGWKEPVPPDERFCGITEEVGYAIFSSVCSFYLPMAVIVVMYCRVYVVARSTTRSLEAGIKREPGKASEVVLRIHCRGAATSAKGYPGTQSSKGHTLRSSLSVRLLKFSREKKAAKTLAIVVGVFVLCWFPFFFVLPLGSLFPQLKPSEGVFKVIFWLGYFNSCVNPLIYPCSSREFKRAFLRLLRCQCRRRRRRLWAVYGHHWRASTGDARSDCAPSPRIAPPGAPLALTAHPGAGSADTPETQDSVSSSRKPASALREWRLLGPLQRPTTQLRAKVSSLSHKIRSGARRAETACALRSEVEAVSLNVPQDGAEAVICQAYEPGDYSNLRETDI
T1 sequence (P43140 whole entry): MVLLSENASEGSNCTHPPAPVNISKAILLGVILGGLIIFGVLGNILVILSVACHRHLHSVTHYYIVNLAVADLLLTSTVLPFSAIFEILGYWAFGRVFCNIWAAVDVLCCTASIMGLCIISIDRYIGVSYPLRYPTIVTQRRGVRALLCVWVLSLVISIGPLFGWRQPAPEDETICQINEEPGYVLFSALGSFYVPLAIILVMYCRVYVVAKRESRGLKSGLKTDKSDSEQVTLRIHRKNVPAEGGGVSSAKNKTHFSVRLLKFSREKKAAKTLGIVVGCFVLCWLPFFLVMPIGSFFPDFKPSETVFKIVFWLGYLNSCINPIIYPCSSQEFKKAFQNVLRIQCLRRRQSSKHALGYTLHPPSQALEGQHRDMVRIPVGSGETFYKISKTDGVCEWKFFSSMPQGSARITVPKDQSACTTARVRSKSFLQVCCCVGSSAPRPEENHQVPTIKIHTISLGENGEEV
Outline: (§1)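 Displacement binding: [³H]-prazosin for α1 and [³H]-8-OH-DPAT for human 5-HT1A. Ki values are the mean of 2–3 experiments at six concentrations, each in triplicate. 95% confidence limits were generally within 15% of the mean.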

[3] = molecular target: T2, 5-hydroxytryptamine receptor 1A (Homo sapiens, UniProt P08908); assay: Antagonism at the 5-hydroxytryptamine 1A receptor was determined in vitro using a [35S]GTP-gamma-S,; assay type: functional
T2 sequence (P08908 whole entry): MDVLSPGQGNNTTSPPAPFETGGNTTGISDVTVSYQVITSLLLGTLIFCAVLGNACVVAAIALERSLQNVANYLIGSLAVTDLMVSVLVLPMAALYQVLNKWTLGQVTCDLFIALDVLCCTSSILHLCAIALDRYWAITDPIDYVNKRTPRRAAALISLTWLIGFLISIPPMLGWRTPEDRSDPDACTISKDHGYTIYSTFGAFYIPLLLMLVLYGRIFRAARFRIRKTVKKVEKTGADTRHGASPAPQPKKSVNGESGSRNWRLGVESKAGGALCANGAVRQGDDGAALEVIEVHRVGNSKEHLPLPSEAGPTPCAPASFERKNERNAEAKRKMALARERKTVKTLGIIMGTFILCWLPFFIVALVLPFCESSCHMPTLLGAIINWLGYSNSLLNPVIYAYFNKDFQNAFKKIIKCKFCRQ

[4] = molecular target: T3, 5-hydroxytryptamine receptor 1A (Homo sapiens) (UniProt P08908); assay: In vitro agonist activity at the 5-hydroxytryptamine 1A receptor; assay type: functional
T3 sequence (whole entry): T2 sequence (P08908 whole entry)

[5] = molecular target: T2, 5-hydroxytryptamine receptor 1A; assay: Antagonism of 5-hydroxytryptamine 1A receptor determined in vitro; assay type: functional
[6] = molecular target: T3, 5-hydroxytryptamine receptor 1A (Homo sapiens); assay: Agonist activity at the 5-hydroxytryptamine 1A receptor was determined in vitro using a [35S]GTP-gamma-S,; assay type: functional
[7] = molecular target: Sodium-dependent serotonin transporter (Rattus norvegicus, UniProt P31652); assay: Affinity for RB Serotonin transporter was determined in vitro by incubating compound
Outline: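 Radioligand binding to the 5-HT transporter with [³H]-paroxetine. Ki values are the mean of 2–3 experiments, each run in triplicate at six concentrations. 95% confidence limits were generally within 15% of the mean.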

[8] = molecular target: T2, 5-hydroxytryptamine receptor 1A; assay: In vitro binding affinity towards Human 5-hydroxytryptamine 1A receptor by the displacement of [3H]8-OH-DPAT; assay type: single protein; outline: as §1
[9] = molecular target: T2, 5-hydroxytryptamine receptor 1A; assay: Antagonism at the 5-hydroxytryptamine 1A receptor in vitro; assay type: functional
[10] = molecular target: T2, 5-hydroxytryptamine receptor 1A; assay: Antagonism of 5-hydroxytryptamine 1A receptor was determined in vitro using a [35S]GTP-gamma-S,; assay type: functional
[11] = molecular target: T3, 5-hydroxytryptamine receptor 1A (Homo sapiens); assay: Agonist activity at the 5-hydroxytryptamine 1A receptor determined in vitro using a [35S]GTP-gamma-S,; assay type: functional

Sequence of Sodium-dependent serotonin transporter (Homo sapiens, UniProt P31645) (P31645 whole entry): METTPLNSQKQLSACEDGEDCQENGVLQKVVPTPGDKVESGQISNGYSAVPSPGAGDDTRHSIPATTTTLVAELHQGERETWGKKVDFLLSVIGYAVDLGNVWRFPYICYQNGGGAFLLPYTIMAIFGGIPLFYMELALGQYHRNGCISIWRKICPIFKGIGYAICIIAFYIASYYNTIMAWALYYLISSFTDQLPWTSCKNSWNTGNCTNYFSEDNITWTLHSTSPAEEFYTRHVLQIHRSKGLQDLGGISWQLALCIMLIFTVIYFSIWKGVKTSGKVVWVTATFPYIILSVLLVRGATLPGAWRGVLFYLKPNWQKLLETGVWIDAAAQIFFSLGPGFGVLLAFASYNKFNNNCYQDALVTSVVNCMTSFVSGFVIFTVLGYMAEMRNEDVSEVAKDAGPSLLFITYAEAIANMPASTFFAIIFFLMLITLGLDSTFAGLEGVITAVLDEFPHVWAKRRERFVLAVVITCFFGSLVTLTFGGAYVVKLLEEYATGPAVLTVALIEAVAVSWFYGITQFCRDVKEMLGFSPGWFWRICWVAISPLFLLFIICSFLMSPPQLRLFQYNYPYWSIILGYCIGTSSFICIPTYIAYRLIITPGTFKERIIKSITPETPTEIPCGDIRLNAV
Sequence of Sodium-dependent serotonin transporter (Rattus norvegicus, UniProt P31652) (P31652 whole entry): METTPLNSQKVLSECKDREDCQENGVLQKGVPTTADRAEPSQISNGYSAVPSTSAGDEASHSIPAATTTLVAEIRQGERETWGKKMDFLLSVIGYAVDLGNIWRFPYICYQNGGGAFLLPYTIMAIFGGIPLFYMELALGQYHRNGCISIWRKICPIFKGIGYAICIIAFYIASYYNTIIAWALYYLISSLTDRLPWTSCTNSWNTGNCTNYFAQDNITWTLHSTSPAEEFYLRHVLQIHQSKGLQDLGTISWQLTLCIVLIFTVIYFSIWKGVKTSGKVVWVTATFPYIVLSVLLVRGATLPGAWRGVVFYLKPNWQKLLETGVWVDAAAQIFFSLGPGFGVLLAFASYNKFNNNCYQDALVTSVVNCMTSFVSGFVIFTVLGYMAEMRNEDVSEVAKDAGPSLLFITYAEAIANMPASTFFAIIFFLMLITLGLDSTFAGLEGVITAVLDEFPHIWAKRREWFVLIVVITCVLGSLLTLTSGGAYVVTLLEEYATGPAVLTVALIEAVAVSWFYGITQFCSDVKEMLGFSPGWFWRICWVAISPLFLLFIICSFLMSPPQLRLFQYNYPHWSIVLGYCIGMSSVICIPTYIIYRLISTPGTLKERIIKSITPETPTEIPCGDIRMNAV

## C1=C(c2c[nH]c3ncccc23)CCN(CCOc2cccc3ncccc23)C1
[1]
  Ki: 387 nM
[2]
  Ki: 78 nM
[3]
  IC50: 181 nM
[4]
  Emax: 0
[5]
  IC50: 90 nM
[6]
  Emax: 0

## Fc1ccc2c(C3=CCN(CCOc4cccc5c4OCCO5)CC3)c[nH]c2c1
[1]
  Ki: 19.8 nM
[2]
  Ki: 4.1 nM
[7]
  Ki: 0.15 nM
[8]
  Ki: 83.6 nM
[6]
  Emax: 53

## C1=C(c2c[nH]c3ncccc23)CCN(CCOc2cccc3c2OCCO3)C1
[9]
  IC50: 969 nM
[1]
  Ki: 276 nM
[2]
  Ki: 33 nM
[4]
  Emax: 0
[6]
  Emax: 30

## Fc1ccc2[nH]cc(C3=CCN(CCOc4cccc5c4OCCO5)CC3)c2c1
[1]
  Ki: 46.9 nM
[2]
  Ki: 30 nM
[7]
  Ki: 1.17 nM
[4]
  Emax: 0
[10]
  IC50: 684 nM
[5]
  IC50: 1040 nM
[6]
  Emax: 11

## Fc1ccc2[nH]cc(CC3CCN(CCOc4cccc5c4OCCO5)CC3)c2c1
[7]
  Ki: 0.01 nM

## C1=C(c2c[nH]c3ccccc23)CCN(CCOc2cccc3ncccc23)C1
[1]
  Ki: 93.6 nM
[2]
  Ki: 3.6 nM
[7]
  Ki: 0.23 nM
[8]
  Ki: 92.6 nM
[4]
  Emax: 0
[10]
  IC50: 524 nM
[5]
  IC50: 686 nM
[6]
  Emax: 14

## Fc1ccc2c(C3CCN(CCOc4cccc5c4OCCO5)CC3)c[nH]c2c1
[1]
  Ki: 128 nM
[2]
  Ki: 2.8 nM
[7]
  Ki: 4.7 nM
[8]
  Ki: 19.6 nM
[4]
  Emax: 0
[10]
  IC50: 666 nM
[5]
  IC50: 920 nM
[6]
  Emax: 29.5

## C1=C(c2c[nH]c3ncccc23)CCN(CCOc2cccc3[nH]ccc23)C1
[1]
  Ki: 175 nM
[2]
  Ki: 0.9 nM
[4]
  Emax: 0
[10]
  IC50: 38.9 nM
[5]
  IC50: 12 nM
[6]
  Emax: 7

## C1=C(c2c[nH]c3ccccc23)CCN(CCOc2cccc3[nH]ccc23)C1
[1]
  Ki: 41.2 nM
[2]
  Ki: 0.19 nM
[7]
  Ki: 0.03 nM
[8]
  Ki: 21.6 nM
[3]
  IC50: 115 nM
[4]
  Emax: 0
[5]
  IC50: 33 nM
[11]
  Emax: 7.5

## C1=C(c2c[nH]c3ccccc23)CCN(CCOc2cccc3c2OCCO3)C1
[1]
  Ki: 45 nM
[2]
  Ki: 4.7 nM
[7]
  Ki: 0.17 nM
[4]
  Emax: 0
[10]
  IC50: 222 nM
[5]
  IC50: 115 nM
[6]
  Emax: 21
